# Measurements pooled from the literature.
# Compare with care: the assays were run in different laboratories.
# Target: Serine/threonine-protein kinase TNNI3K (TNNI3K, Homo sapiens, UniProt Q59H18)
# Sequence (Q59H18 1-835, as in one of the studies): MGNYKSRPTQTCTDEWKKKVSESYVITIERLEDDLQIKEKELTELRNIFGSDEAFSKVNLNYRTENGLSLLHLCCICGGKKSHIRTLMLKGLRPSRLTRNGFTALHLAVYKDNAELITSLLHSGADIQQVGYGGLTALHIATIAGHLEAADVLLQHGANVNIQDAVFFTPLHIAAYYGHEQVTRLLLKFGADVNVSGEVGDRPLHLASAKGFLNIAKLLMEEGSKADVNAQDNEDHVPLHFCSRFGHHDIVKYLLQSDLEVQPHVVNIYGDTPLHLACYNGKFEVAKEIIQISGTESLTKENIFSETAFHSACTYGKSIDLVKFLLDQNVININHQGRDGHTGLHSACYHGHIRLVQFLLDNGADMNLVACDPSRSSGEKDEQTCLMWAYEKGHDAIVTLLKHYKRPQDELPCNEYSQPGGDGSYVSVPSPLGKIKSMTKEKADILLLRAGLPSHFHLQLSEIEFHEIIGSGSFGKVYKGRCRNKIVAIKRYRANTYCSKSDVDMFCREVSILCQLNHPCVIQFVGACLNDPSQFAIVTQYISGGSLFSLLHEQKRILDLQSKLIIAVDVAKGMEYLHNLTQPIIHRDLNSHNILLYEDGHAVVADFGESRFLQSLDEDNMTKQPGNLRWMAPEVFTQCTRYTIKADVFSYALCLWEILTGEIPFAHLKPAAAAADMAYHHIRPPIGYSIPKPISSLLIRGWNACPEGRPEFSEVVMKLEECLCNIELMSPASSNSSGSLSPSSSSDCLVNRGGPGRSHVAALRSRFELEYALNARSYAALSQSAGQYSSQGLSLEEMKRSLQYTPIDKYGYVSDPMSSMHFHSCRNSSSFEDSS
SMILES,effect on,method,tested at,remaining binding [%]
CCOC(=O)c1cc2cc(-c3cc(C(=O)NCc4ccc(C(=O)O)cc4)nn3C)ccc2[nH]1,cell-free assay,competition with immobilised ligand,0.1 µM,100
CN(c1nccc(-c2cnn3ncccc23)n1)C1CC1,binding,,1 µM,84
O=C(NCCCN1CCOCC1)c1ccc(Nc2ncc(Cl)c(-c3ccc(Cl)s3)n2)cc1,binding,competition with immobilised ligand,1 µM,78
COc1ncc2cc3ccccc3nc2c1C#N,cell-free assay,competition with immobilised ligand,5 µM,100
CS(=O)(=O)c1cc(C2(NC(=O)c3cncc4c3cnn4-c3ccc(F)cc3)CC2)ccn1,cell-free assay,competition with immobilised ligand,1 µM,64
FC(F)(F)Oc1cccc(-c2cnc3ccc(-c4ccncc4)nn23)c1,binding,competition with immobilised ligand,5 µM,91
C[C@@H]1CCN(c2nccc(-c3cnn4ncccc34)n2)C1,binding,,1 µM,100
Cc1nc(C2CCN(C(=O)c3ccc(OC(F)(F)F)cc3N)CC2)c2ncc(N3CCN(C)CC3)cc2n1,cell-free assay,competition with immobilised ligand,1 µM,100
O=C(NCC1CCOCC1)c1n[nH]cc1NC(=O)c1c(F)cccc1F,binding,competition with immobilised ligand,1 µM,100
CN(CCCC(F)(F)F)c1nccc(-c2cnn3ncccc23)n1,binding,,1 µM,100
CCCCN(CCCC)C(=O)CN1C[C@H](c2cc(OC)c3c(c2)OCO3)[C@@H](C(=O)O)[C@@H]1CC(C)(C)CCC,cell-free assay,competition with immobilised ligand,1 µM,100
O=C(NCCCN1CCOCC1)c1ccc(Nc2nccc(-c3cc4ccccc4s3)n2)cc1,binding,competition with immobilised ligand,1 µM,70
F[C@@H]1CCN(c2nccc(-c3cnn4ncccc34)n2)C1,binding,,1 µM,100
COc1ccc2c(O[C@@H]3C[C@H]4C(=O)N[C@]5(C(=O)O)CC5/C=C\CCCCC[C@H](NC(=O)OC5CCCC5)C(=O)N4C3)cc(-c3csc(NC(=O)C(C)C)n3)nc2c1C (stereo partly shown),cell-free assay,competition with immobilised ligand,1 µM,100
COc1cnc(Nc2cccc(S(N)(=O)=O)c2)nc1N1CCN(c2ccccc2)C(=O)C1,binding,competition with immobilised ligand,1 µM,86
c1cnn2ncc(-c3ccnc(N4CCC45COC5)n3)c2c1,binding,,1 µM,100
COc1ccc2cc(OCC3(C(=O)O)CN(C(=O)c4ccc(F)cc4)C3)ccc2c1,cell-free assay,competition with immobilised ligand,1 µM,100
N[C@@H]1CCN(c2nccc(-c3cnn4ncccc34)n2)C1,binding,,1 µM,94
Cc1cnc(Nc2ccc(C(=O)N3CCC(N4CCCC4)CC3)cc2)nc1-c1cc2ccccc2s1,binding,competition with immobilised ligand,1 µM,31
CS(=O)(=O)N1CCCC(NC(=O)[C@H](CCC2CCCCC2)NC(=O)c2ccc(CNc3ncnc4c3nnn4-c3ccccc3)cc2)C1 (stereo partly shown),cell-free assay,competition with immobilised ligand,0.1 µM,63
COc1ccnn2ncc(-c3ccnc(N(C)C)n3)c12,binding,,1 µM,93
CCN1CCN(Cc2ccc(C(=O)Nc3ccc(C)c(Oc4ccc5c(c4)CC(=O)N5)c3)cc2C(F)(F)F)CC1,binding,competition with immobilised ligand,1 µM,88
